Legend:
Adenosine receptor A3 = biological target: T1, Adenosine receptor A3 (Homo sapiens, UniProt P0DMS8); experiment: Displacement of [3H]NECA from human adenosine A3 receptor in stably transfected HEK cells; assay type: cell-based, HEK293
T1 sequence (P0DMS8 whole entry): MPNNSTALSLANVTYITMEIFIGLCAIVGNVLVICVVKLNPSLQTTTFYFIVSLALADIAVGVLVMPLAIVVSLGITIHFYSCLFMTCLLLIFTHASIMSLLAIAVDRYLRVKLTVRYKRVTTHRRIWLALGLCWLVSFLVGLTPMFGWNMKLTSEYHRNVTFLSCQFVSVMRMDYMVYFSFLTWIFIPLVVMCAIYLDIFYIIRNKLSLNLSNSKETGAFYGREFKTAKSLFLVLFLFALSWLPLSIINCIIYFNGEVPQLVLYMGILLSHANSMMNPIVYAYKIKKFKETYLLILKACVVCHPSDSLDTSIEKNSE
Outline: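 Competition for specific [³H]NECA binding at human recombinant A3 receptor stably transfected into HEK cells; Ki reported in nM.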

Adenosine receptor A1 = biological target: T2, Adenosine receptor A1 (Homo sapiens, UniProt P30542); experiment: Displacement of [3H]CCPA from human adenosine A1 receptor expressed in CHO cells; assay type: cell-based
T2 sequence (P30542 whole entry): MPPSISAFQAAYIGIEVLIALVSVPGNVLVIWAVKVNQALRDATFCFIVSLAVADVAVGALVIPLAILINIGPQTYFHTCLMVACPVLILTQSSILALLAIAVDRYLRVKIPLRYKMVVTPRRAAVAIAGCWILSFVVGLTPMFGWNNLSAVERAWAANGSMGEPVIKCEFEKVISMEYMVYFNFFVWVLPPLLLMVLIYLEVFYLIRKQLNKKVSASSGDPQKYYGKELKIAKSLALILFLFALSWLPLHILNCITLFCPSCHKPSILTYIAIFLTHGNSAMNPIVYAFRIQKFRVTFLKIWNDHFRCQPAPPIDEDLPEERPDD

Adenosine receptor A2a = Adenosine receptor A2a (Homo sapiens, UniProt P29274); experiment: Displacement of [3H]NECA from human adenosine A2A receptor in stably transfected CHO cells; assay type: cell-based
Outline: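 Radioligand displacement of specific [³H]NECA binding to human recombinant A2A receptor stably expressed in CHO cells; affinity given as Ki (nM).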

[1] = biological target: T3, Adenosine receptor A2b (Homo sapiens) (UniProt P29275); experiment: Potency NECA-induced signal mediated by human A2B receptor in CHO cells at 100 uM; assay type: cell-based
T3 sequence (whole entry): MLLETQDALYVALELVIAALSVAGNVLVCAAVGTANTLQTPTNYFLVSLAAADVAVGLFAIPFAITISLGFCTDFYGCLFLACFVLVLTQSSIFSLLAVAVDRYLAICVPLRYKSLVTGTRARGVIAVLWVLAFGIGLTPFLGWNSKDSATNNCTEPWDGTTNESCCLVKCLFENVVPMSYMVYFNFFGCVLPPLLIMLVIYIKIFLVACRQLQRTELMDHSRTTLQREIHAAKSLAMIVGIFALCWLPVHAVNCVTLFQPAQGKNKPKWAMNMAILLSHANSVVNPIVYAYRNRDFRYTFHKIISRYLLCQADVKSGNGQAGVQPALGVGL
Outline: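 Adenylyl cyclase activation measured in membranes from CHO cells stably transfected with human A2B receptor; test compounds at […], response expressed as percent of maximal NECA signal.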

[2] = biological target: Adenosine receptors; A1 & A2a (Homo sapiens) (UniProt P30542+P29274); experiment: Ratio of binding affinity for adenosine A2A receptor to adenosine A1 receptor; assay type: protein assay
[3] = biological target: Adenosine receptors; A1 & A3 (Homo sapiens) (UniProt P30542+P0DMS8); experiment: Ratio of binding affinity for adenosine A3 receptor to adenosine A1 receptor; assay type: protein assay

Sequence of Adenosine receptor A2a (P29274 whole entry): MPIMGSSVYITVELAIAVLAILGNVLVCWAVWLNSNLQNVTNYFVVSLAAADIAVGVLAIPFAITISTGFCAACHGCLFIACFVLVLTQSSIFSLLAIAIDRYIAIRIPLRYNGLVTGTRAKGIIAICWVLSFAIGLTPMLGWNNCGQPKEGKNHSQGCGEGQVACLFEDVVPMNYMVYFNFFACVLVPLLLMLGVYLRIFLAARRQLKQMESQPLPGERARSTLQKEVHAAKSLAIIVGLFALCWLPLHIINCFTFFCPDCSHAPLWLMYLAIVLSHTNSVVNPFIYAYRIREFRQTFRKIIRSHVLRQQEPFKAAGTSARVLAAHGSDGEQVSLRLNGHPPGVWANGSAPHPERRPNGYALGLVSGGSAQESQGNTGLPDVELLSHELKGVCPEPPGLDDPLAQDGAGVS
Sequence of Adenosine receptors; A1 & A2a (Homo sapiens) (P29274 whole entry, looked up, one chain of several): as the sequence (P29274 whole entry) above

Nc1nc(NC(=O)CCC2CCCC2)nc2c1ncn2[C@@H]1O[C@H](CO)[C@@H](O)[C@H]1O
Ki (Adenosine receptor A3): 1.04 µM | Ki (Adenosine receptor A1): 0.252 µM | Ki (Adenosine receptor A2a): 2 µM | Potency [1]: < 20% | Ratio [2]: 8 | Ratio [3]: 4

Nc1nc(NC(=O)CC2CCCCC2)nc2c1ncn2[C@@H]1O[C@H](CO)[C@@H](O)[C@H]1O
Ki (Adenosine receptor A3): 1.23 µM | Ki (Adenosine receptor A1): 0.342 µM | Ki (Adenosine receptor A2a): 2.41 µM | Potency [1]: < 20% | Ratio [2]: 7 | Ratio [3]: 4

CCNc1nc(NC(=O)CC2CCCCC2)nc2c1ncn2[C@@H]1O[C@H](CO)[C@@H](O)[C@H]1O
Ki (Adenosine receptor A3): 0.181 µM | Ki (Adenosine receptor A1): 0.207 µM | Ki (Adenosine receptor A2a): 7.75 µM | Potency [1]: < 20% | Ratio [2]: 37 | Ratio [3]: 0.9

Nc1nc(NC(=O)CCc2ccccc2)nc2c1ncn2[C@@H]1O[C@H](CO)[C@@H](O)[C@H]1O
Ki (Adenosine receptor A3): 2.71 µM | Ki (Adenosine receptor A1): 0.432 µM | Ki (Adenosine receptor A2a): 4.57 µM | Potency [1]: < 20% | Ratio [2]: 11 | Ratio [3]: 6

CCNC(=O)[C@H]1O[C@@H](n2cnc3c(N)nc(NC(=O)CCC4CCCC4)nc32)[C@H](O)[C@@H]1O
Ki (Adenosine receptor A3): 1.01 µM | Ki (Adenosine receptor A1): 5.45 µM | Ki (Adenosine receptor A2a): 10.8 µM | Potency [1]: < 20% | Ratio [2]: 2 | Ratio [3]: 0.2

O=C(CCC1CCCC1)Nc1nc(NC2CCCC2)c2ncn([C@@H]3O[C@H](CO)[C@@H](O)[C@H]3O)c2n1
Ki (Adenosine receptor A3): 1.41 µM | Ki (Adenosine receptor A1): 0.0318 µM | Ki (Adenosine receptor A2a): 2.18 µM | Potency [1]: < 20% | Ratio [2]: 69 | Ratio [3]: 44

Nc1nc(NC(=O)CCCC2CCCCC2)nc2c1ncn2[C@@H]1O[C@H](CO)[C@@H](O)[C@H]1O
Ki (Adenosine receptor A3): 1.06 µM | Ki (Adenosine receptor A1): 0.733 µM | Ki (Adenosine receptor A2a): 1.94 µM | Potency [1]: < 20% | Ratio [2]: 3 | Ratio [3]: 1.4

Nc1nc(NC(=O)/C=C/c2ccccc2)nc2c1ncn2[C@@H]1O[C@H](CO)[C@@H](O)[C@H]1O
Ki (Adenosine receptor A3): 0.9 µM | Ki (Adenosine receptor A1): 0.0707 µM | Ki (Adenosine receptor A2a): 4.1 µM | Potency [1]: < 20% | Ratio [2]: 58 | Ratio [3]: 13

Nc1nc(NC(=O)C2CCCCC2)nc2c1ncn2[C@@H]1O[C@H](CO)[C@@H](O)[C@H]1O
Ki (Adenosine receptor A3): 2.76 µM | Ki (Adenosine receptor A1): 1.62 µM | Ki (Adenosine receptor A2a): 1.78 µM | Potency [1]: < 20% | Ratio [2]: 1.1 | Ratio [3]: 1.7

O=C(CCc1ccccc1)Nc1nc(NC2CCCC2)c2ncn([C@@H]3O[C@H](CO)[C@@H](O)[C@H]3O)c2n1
Ki (Adenosine receptor A3): 1.25 µM | Ki (Adenosine receptor A1): 0.0207 µM | Ki (Adenosine receptor A2a): 5.66 µM | Potency [1]: < 20% | Ratio [2]: 273 | Ratio [3]: 60

OC[C@H]1O[C@@H](n2cnc3c(NC4CCCC4)nc(Cl)nc32)[C@H](O)[C@@H]1O
Potency [1]: < 20%

— ChEMBL document CHEMBL1147632, “2-(N-acyl) and 2-N-acyl-N(6)-substituted analogues of adenosine and their affinity at the human adenosine receptors” (Bioorg Med Chem Lett, 2004)
